Calls of active or inactive are those of the source. No cut-off for these calls is given here.
Columns and labels:
[1] = target: T1, Glucose-dependent insulinotropic receptor (Rattus norvegicus) (UniProt Q7TQN8); experiment: Agonist activity at rat GPR119 by HTRF cAMP assay relative to AR231453; assay type: functional
T1 sequence (whole entry): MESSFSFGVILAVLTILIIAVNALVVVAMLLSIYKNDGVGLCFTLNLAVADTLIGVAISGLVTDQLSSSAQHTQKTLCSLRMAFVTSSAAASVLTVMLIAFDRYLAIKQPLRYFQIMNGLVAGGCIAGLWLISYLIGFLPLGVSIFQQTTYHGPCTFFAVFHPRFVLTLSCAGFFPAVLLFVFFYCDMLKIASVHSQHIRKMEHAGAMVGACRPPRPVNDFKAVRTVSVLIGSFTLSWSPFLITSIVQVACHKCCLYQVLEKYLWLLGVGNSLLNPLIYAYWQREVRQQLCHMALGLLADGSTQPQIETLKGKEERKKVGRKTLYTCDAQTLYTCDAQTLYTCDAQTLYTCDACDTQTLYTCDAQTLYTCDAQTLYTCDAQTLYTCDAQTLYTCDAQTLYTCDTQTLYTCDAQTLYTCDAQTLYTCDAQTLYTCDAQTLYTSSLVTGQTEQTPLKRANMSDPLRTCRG

[2] = target: T2, Glucose-dependent insulinotropic receptor (Homo sapiens, UniProt Q8TDV5); experiment: Agonist activity at human GPR119 by HTRF cAMP assay; assay type: functional
T2 sequence (Q8TDV5 whole entry): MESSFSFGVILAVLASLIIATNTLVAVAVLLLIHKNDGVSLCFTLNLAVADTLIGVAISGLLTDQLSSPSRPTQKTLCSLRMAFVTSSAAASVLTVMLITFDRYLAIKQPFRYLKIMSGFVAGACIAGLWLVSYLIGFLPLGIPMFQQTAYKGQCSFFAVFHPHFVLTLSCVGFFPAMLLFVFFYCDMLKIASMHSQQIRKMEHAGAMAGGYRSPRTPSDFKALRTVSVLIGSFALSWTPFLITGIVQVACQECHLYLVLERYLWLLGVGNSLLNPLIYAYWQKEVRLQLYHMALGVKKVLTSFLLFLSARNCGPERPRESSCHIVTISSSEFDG

[3] = target: T3, Glucose-dependent insulinotropic receptor (Rattus norvegicus, UniProt Q7TQN8); experiment: Agonist activity at rat GPR119 by HTRF cAMP assay; assay type: functional
T3 sequence (Q7TQN8 whole entry): T1 sequence (whole entry)

[4] = target: T4, Glucose-dependent insulinotropic receptor (Homo sapiens) (UniProt Q8TDV5); experiment: Agonist activity at human GPR119 by HTRF cAMP assay relative to AR231453; assay type: functional
T4 sequence (whole entry): T2 sequence (Q8TDV5 whole entry)

[5] = tested on: Mus musculus; experiment: In vivo activation of GPR119 in normoglycemic 129SVE mouse assessed as increase in GIP level in plasma at 30 mg/kg, po measured after 45 mins relative to vehicle-treated control; assay type: functional, organism-based
In short: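 Normoglycemic male 129SVE mice dosed orally (3 and 30 mg/kg); plasma GIP measured 45 min after dosing versus vehicle-treated controls; AR231453 at 30 mg/kg as reference agonist.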

[6] = Half life in rat liver microsomes; assay type: ADME
[7] = Half life in human liver microsomes; assay type: ADME
[8] = Half life in mouse liver microsomes; assay type: ADME
[9] = target: T2, Glucose-dependent insulinotropic receptor; experiment: Agonist activity at human GPR119 by serum shift assay
In short: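 HTRF cAMP read-out with cells plated overnight; growth medium swapped for fetal bovine serum-containing medium. Compounds serially diluted in DMSO, then in PBS with IBMX and 0.1% BSA to 2× concentration (1% DMSO) before addition. Potency compared with and without serum.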

[10] = tested on: Mus musculus; experiment: Antidiabetic activity in normoglycemic 129SVE mouse assessed as […] administered 30 mins prior to glucose challenge measured over 120 mins by OGTT; assay type: functional, organism-based
[11] = species: Rattus norvegicus; experiment: Toxicity in rat assessed as physical mobility impairment; assay type: organism-based; details: in vivo
[12] = tested on: Mus musculus; experiment: Antidiabetic activity in normoglycemic 129SVE mouse assessed as suppression of plasma glucose AUC at 3 mg/kg, po administered 30 mins prior to glucose challenge measured over 120 mins by OGTT; assay type: functional, organism-based
[13] = tested on: Rattus norvegicus; experiment: Antidiabetic activity in Zucker diabetic fatty rat assessed as suppression of plasma glucose AUC at 3 mg/kg administered 60 mins prior to glucose challenge by OGTT relative to vehicle-treated control; assay type: functional

Row | SMILES | Emax [1] [%] | EC50 [2] [nM] | EC50 [3] [nM] | Emax [4] [%] | other results
1 | CC(C)S(=O)(=O)c1cnc(O[C@H]2CC[C@H](OC3CCN(C(=O)OC(C)(C)C)CC3)CC2)cn1 | 128 | 18.5 | 54 | 109 | –
2 | COc1c(Nc2ccc(S(C)(=O)=O)nc2C)ncnc1OC1CCN(C(=O)OC(C)C)CC1 | 89 | – | – | 75 | –
3 | CS(=O)(=O)c1cnc(O[C@H]2CC[C@H](OC3CCN(CC(F)(F)F)CC3)CC2)cn1 | 105 | 776 | 1960 | 91 | –
4 | CS(=O)(=O)c1cnc(O[C@H]2CC[C@H](OC3CCN(C(=O)OC4CCOC4)CC3)CC2)cn1 (stereo not given in full) | 109 | 427 | 1500 | 105 | –
5 | CC(C)(C)OC(=O)N1CCC(O[C@H]2CC[C@H](Oc3ccc(S(C)(=O)=O)c(F)c3)CC2)CC1 | 109 | 52 | 167 | 106 | –
6 | CC(C)c1noc(C2CCN(c3ncnc(Nc4ccc(S(C)(=O)=O)cc4F)c3[N+](=O)[O-])CC2)n1 | – | – | – | – | Activity [5]: Active
7 | CS(=O)(=O)c1cnc(O[C@H]2CC[C@H](OC3CCN(CC4(F)CCCC4)CC3)CC2)cn1 | 119 | 101 | 922 | – | –
8 | CS(=O)(=O)c1cnc(O[C@H]2CC[C@H](OC3CCN(CC4(C(F)(F)F)CC4)CC3)CC2)cn1 | 124 | 62.6 | 163 | 116 | half-life [6]: > 1 h; half-life [7]: 0.35 h; half-life [8]: 0.617 h
9 | C[C@@H](CF)OC(=O)N1CCC(O[C@H]2CC[C@H](Oc3cnc(S(C)(=O)=O)cn3)CC2)CC1 | 123 | 31.1 | 356 | 105 | –
10 | C[C@H](CF)OC(=O)N1CCC(O[C@H]2CC[C@H](Oc3cnc(S(C)(=O)=O)cn3)CC2)CC1 | 115 | 36.8 | 317 | 108 | –
11 | CS(=O)(=O)c1cnc(O[C@H]2CC[C@H](OC3CCN(C(=O)OC(CF)CF)CC3)CC2)cn1 | 128 | 65.1 | 467 | 114 | half-life [6]: > 1 h; half-life [7]: > 1 h; half-life [8]: > 1 h
12 | CC(C)(C)OC(=O)N1CCC(O[C@H]2CC[C@H](Oc3ccc(S(C)(=O)=O)nn3)CC2)CC1 | 86 | 651 | 1160 | 97 | –
13 | CS(=O)(=O)c1cnc(O[C@H]2CC[C@H](OC3CCN(CC4(C(F)(F)F)CCCC4)CC3)CC2)cn1 | 88 | 48.8 | 101 | 37 | –
14 | Cc1nc(S(C)(=O)=O)ccc1Oc1ncnc(OC2CCN(C(=O)OC3(C)CC3)CC2)c1F | 93 | – | – | 94 | –
15 | CS(=O)(=O)c1cnc(O[C@H]2CC[C@H](OC3CCN(C(=O)C4(C(F)(F)F)CCCC4)CC3)CC2)cn1 | 124 | 38.4 | 108 | 95 | –
16 | CS(=O)(=O)c1cnc(O[C@H]2CC[C@H](OC3CCN(C(=O)C4(C(F)(F)F)CC4)CC3)CC2)cn1 | 140 | 107 | 1380 | 107 | –
17 | CC1(OC(=O)N2CCC(O[C@H]3CC[C@H](Oc4cnc(S(C)(=O)=O)cn4)CC3)CC2)CC1 | 123 | 25.9 | 138 | 118 | –
18 | CC(C)(C)OC(=O)N1CCC(O[C@H]2CC[C@H](Oc3ccc(S(C)(=O)=O)cn3)CC2)CC1 | 108 | 47 | 110 | 111 | –
19 | CC(C)(C)OC(=O)N1CCC(OC2CCCC(Oc3ccc(S(C)(=O)=O)cc3)C2)CC1 (mixture of isomers) | – | > 100000 | – | – | –
20 | CS(=O)(=O)c1cnc(O[C@H]2CC[C@H](OC3CCN(CC4(C(F)(F)F)CCC4)CC3)CC2)cn1 | 99 | 54.8 | 80 | 96 | –
21 | CC(C)(C)OC(=O)N1CCC(OC2CCC(Oc3ccc(S(C)(=O)=O)cc3)CC2)CC1 (mixture of isomers) | – | > 200 | – | – | –
22 | N[C@@H](CC(=O)N1CCn2c(nnc2C(F)(F)F)C1)Cc1cc(F)c(F)cc1F [SITAGLIPTIN] | – | – | – | – | Activity [12]: Active; Activity [13]: 57%
23 | Cc1nc(O[C@H]2CC[C@H](OC3CCN(C(=O)OC(C)(C)C)CC3)CC2)ccc1C(=O)N(C)C | 111 | 262 | 400 | 121 | –
24 | CC(C)(C)OC(=O)N1CCC(O[C@H]2CC[C@@H](Oc3ccc(S(C)(=O)=O)cc3)CC2)CC1 | 121 | – | 1390 | 120 | –

Continued, in another order:

Row | Emax [1] [%] | EC50 [2] [nM] | EC50 [3] [nM] | Emax [4] [%] | SMILES | other results
25 | 125 | 13 | 201 | 101 | CC(C)OC(=O)N1CCC(O[C@H]2CC[C@H](Oc3ccc(S(C)(=O)=O)nc3)CC2)CC1 | –
26 | 106 | 8.6 | 45 | 116 | CC(C)(C)OC(=O)N1CCC(O[C@H]2CC[C@H](Oc3ccc(C#N)cc3)CC2)CC1 | EC50 [9]: 334 nM
27 | 120 | 13.7 | 119 | 110 | CC(C)OC(=O)N1CCC(O[C@H]2CC[C@H](Oc3cnc(S(C)(=O)=O)cn3)CC2)CC1 | half-life [6]: > 1 h; half-life [7]: > 1 h; EC50 [9]: 92.7 nM; half-life [8]: > 1 h
28 | 125 | 4.8 | 49.9 | 112 | C[C@H](OC(=O)N1CCC(O[C@H]2CC[C@H](Oc3cnc(S(C)(=O)=O)cn3)CC2)CC1)C(F)(F)F | half-life [6]: > 1 h; half-life [7]: > 1 h; EC50 [9]: 53 nM; half-life [8]: > 1 h; Activity [10]: inactive
29 | 121 | 1.2 | 10.9 | 104 | CS(=O)(=O)c1cnc(O[C@H]2CC[C@H](OC3CCN(C(=O)OC(C(F)(F)F)C(F)(F)F)CC3)CC2)cn1 | half-life [6]: > 1 h; half-life [7]: > 1 h; EC50 [9]: 45.2 nM; half-life [8]: > 1 h; Activity [11]: Dose-dependent effect
30 | 126 | 5.3 | 66.9 | 107 | CCC(F)(F)C(=O)N1CCC(O[C@H]2CC[C@H](Oc3cnc(S(C)(=O)=O)cn3)CC2)CC1 | half-life [6]: > 1 h; half-life [7]: > 1 h; EC50 [9]: 28.7 nM; half-life [8]: 0.05 h
31 | 100 | 8.3 | 28.4 | 110 | CC(C)(C)OC(=O)N1CCC(O[C@H]2CC[C@H](Oc3cnc(C#N)cn3)CC2)CC1 | EC50 [9]: 144 nM
32 | 110 | 5.9 | 64 | 110 | CC(C)(C)OC(=O)N1CCC(O[C@H]2CC[C@H](Oc3cnc(S(C)(=O)=O)cn3)CC2)CC1 | EC50 [9]: 94 nM
33 | 114 | 11 | 89 | 108 | Cc1nc(S(C)(=O)=O)ccc1O[C@H]1CC[C@H](OC2CCN(C(=O)OC(C)C)CC2)CC1 | –
34 | 104 | 9.6 | 71.8 | 116 | CS(=O)(=O)c1cnc(O[C@H]2CC[C@H](OC3CCN(C(=O)Oc4ccccc4)CC3)CC2)cn1 | –
35 | 120 | 16.1 | 94 | 115 | CC(C)(C)OC(=O)N1CCC(O[C@H]2CC[C@H](Oc3ccc(S(C)(=O)=O)cc3)CC2)CC1 | –
36 | 119 | 8.5 | 61 | 113 | CC(C)(C)OC(=O)N1CCC(O[C@H]2CC[C@H](Oc3ccc(S(C)(=O)=O)cc3F)CC2)CC1 | EC50 [9]: 227 nM

Source: ChEMBL document CHEMBL3596131, “Discovery of a novel trans-1,4-dioxycyclohexane GPR119 agonist series” (Bioorg Med Chem Lett, 2015)
